Measured values collected from several papers.
Protocols differ between the studies behind these lines.
Target: Cyclin-dependent kinase 3 (CDK3, Homo sapiens, UniProt Q00526)

SMILES	observed	method	concentration	remaining binding
FC(F)(F)Oc1cccc(-c2cnc3ccc(-c4ccncc4)nn23)c1	cell-free assay	competition with immobilised ligand	5 µM	79%
C[C@H](c1cccc(C#N)c1)n1cc(Cl)cc(C(N)=O)c1=N	cell-free assay	competition with immobilised ligand	1 µM	100%
F[C@@H]1CCN(c2nccc(-c3cnn4ncccc34)n2)C1	binding	–	1 µM	100%
COc1ncc2cc3ccccc3nc2c1C#N	cell-free assay	competition with immobilised ligand	5 µM	100%
COc1cnc(Nc2cccc(S(N)(=O)=O)c2)nc1N1CCN(c2ccccc2)CC1	binding	competition with immobilised ligand	1 µM	100%
O=C(Nc1c[nH]nc1C(=O)NC1CCNCC1)c1cc(F)cc(F)c1	binding	competition with immobilised ligand	1 µM	91%
CCN1CCN(Cc2ccc(C(=O)Nc3ccc(C)c(Oc4ccc5c(c4)CC(=O)N5)c3)cc2C(F)(F)F)CC1	binding	competition with immobilised ligand	1 µM	100%
O=C(c1ccc(Nc2ncc(Cl)c(-c3ccc(Cl)s3)n2)cc1)N1CCC(N2CCCC2)CC1	binding	competition with immobilised ligand	1 µM	47%
CCCOc1ccc([C@@H]2[C@@H](C(=O)O)[C@H](c3ccc4c(c3)OCO4)CN2CC(=O)Nc2c(CC)cccc2CC)cc1	cell-free assay	competition with immobilised ligand	1 µM	100%
O=C(c1ccc(Nc2ncc(Cl)c(-c3cc4ccccc4s3)n2)cc1)N1CCC(N2CCCC2)CC1	binding	competition with immobilised ligand	1 µM	48%
CN(C)c1nccc(-c2cnc3ncccn23)n1	binding	–	1 µM	79%
C[C@H](c1ccnc(Nc2nc3ccc(-c4cc(N(C)C)ncn4)cc3[nH]2)c1)N1CCN(C(=O)CC(F)(F)F)CC1	cell-free assay	competition with immobilised ligand	0.1 µM	100%
C[C@@H]1CN(c2ccc3ncc(-c4ccc5[nH]nc(C6CC6)c5c4)n3n2)C[C@H](C)O1	binding	competition with immobilised ligand	50 nM	100%
CN(C)c1nccc(-c2cnn3ncccc23)n1	binding	–	1 µM	78%
CC(C)(C)c1ccc(-c2nc(CBr)nn2-c2cccc(O)c2)cc1	cell-free assay	competition with immobilised ligand	10 µM	100%
CS(=O)(=O)c1cc(C2(NC(=O)c3cncc4c3cnn4-c3ccc(F)cc3)CC2)ccn1	cell-free assay	competition with immobilised ligand	1 µM	81%
c1cnn2ncc(-c3ccnc(N4CCC45COC5)n3)c2c1	binding	–	1 µM	74%
CCC(=O)N[C@H]1CC[C@@H](C(=O)N(C)c2ccc(-c3nc4ccccc4o3)cc2)C1	cell-free assay	competition with immobilised ligand	1 µM	98%
Cc1cnn2ncc(-c3ccnc(N(C)C)n3)c2c1	binding	–	1 µM	86%
CCS(=O)(=O)c1cc2cc(C[C@](O)(CC(C)(C)c3ccc(F)cc3C(N)=O)C(F)(F)F)[nH]c2cn1	cell-free assay	competition with immobilised ligand	1 µM	100%
C[C@H]1CCN(c2nccc(-c3cnn4ncccc34)n2)C1	binding	–	1 µM	86%
